According to ChEMBL document CHEMBL4138186, “Synthesis and bio-evaluation of indole-chalcone based benzopyrans as promising antiligase and antiproliferative agents” (Eur J Med Chem, 2018):
Calls of active or inactive are those of the source. The calls are words filed in the database; no cut-off is given here.

Legend:
[1] = target: DNA ligase 1 (Homo sapiens) (UniProt P18858); test: Inhibition of human Lig1 at 10 uM using double strand nicked DNA as substrate after 30 mins in presence of ATP by acrylamide-based fluorescence-assay
Chain of DNA ligase 1 (Homo sapiens) (P18858 whole entry): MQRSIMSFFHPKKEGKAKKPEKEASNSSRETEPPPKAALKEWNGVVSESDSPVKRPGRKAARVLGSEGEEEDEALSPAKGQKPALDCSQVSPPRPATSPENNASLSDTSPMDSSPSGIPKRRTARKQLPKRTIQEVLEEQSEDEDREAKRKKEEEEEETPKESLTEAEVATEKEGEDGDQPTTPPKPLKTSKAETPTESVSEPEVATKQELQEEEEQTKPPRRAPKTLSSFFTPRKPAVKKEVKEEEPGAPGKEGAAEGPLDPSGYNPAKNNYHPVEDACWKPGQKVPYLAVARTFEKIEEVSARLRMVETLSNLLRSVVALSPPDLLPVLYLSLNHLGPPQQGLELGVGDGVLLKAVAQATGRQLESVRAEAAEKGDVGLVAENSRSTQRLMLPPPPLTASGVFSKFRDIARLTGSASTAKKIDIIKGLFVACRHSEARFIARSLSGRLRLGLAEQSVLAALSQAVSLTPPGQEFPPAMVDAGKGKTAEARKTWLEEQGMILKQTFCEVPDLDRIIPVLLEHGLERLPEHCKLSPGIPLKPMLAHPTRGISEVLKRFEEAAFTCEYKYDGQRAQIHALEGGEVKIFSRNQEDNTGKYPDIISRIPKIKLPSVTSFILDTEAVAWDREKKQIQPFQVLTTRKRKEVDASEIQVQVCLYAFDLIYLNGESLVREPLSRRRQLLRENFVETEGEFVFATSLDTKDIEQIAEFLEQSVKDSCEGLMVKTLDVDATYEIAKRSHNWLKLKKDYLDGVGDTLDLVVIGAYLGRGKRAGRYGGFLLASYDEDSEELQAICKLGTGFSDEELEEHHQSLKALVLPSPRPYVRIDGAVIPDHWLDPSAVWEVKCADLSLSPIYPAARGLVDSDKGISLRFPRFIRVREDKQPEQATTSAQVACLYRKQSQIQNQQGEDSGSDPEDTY
Method in brief: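 Cy3-labelled nicked duplex (52-mer annealed to 25- and 27-mers; 1 pmol) with purified hLigI (0.2 pmol) in 50 mM Tris-Cl pH 7.5, 10 mM MgCl2, 0.25 mg/mL BSA, 100 mM NaCl, 500 µM ATP. Compound at 10 μM; 30 min at 37 °C. Stopped with formamide/EDTA; ligated and unligated strands separated on 7 M urea/12% denaturing gel. Triplicate.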

HepG2 [2] = test: Antiproliferative activity against human HepG2 cells at 10 uM after 48 hrs by MTT assay; assay type: functional, cell-based
Method in brief: (§1)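 Cells seeded and allowed to adhere overnight, then given compound from 10 mM DMSO stock; DMSO alone as vehicle control. Grown 48 h, MTT (5 mg/ml) added for 3 h, formazan dissolved in DMSO, absorbance read at 590 nm. % inhibition = (A control − A treated)/A control × 100; three independent biological replicates. Single-point screen at 10 μM; IC50 from three independent experiments.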

MDA-MB-231 [3] = test: Antiproliferative activity against human MDA-MB-231 cells at 10 uM after 48 hrs by MTT assay; assay type: functional, cell-based; method in brief: as §1
DLD-1 [4] = test: Antiproliferative activity against human DLD1 cells at 10 uM after 48 hrs by MTT assay; assay type: functional, cell-based; method in brief: as §1
4T1 (Mus musculus) = test: Antiproliferative activity against mouse 4T1 cells at 10 uM after 48 hrs by MTT assay
HeLa [5] = test: Antiproliferative activity against human HeLa cells at 10 uM after 48 hrs by MTT assay; assay type: functional, cell-based; method in brief: as §1
DLD-1 [6] = test: Induction of apoptosis in human DLD1 cells assessed as early apoptotic cells at 5 uM after 48 hrs by Annexin V-FITC/propidium iodide staining-based flow cytometric method relative to control; assay type: functional
Method in brief: (§2)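 DLD-1 cells exposed to 2.5, 5 and 10 μM for 48 h, harvested, washed in cold PBS and stained with Annexin V-FITC and PI in binding buffer at room temperature in the dark. Analysed by flow cytometry; early and late apoptotic fractions averaged from three independent experiments.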

HEK293 = test: Cytotoxicity against HEK293 cells after 48 hrs by MTT assay; assay type: cell-based; conditions: Homo sapiens, HEK293, 48 h
[7] = Antiproliferative activity against mouse 4T1 cells after 48 hrs by MTT assay
DNA [8] = test: Binding affinity to Escherichia coli pUC18 DNA assessed as protection against DNase1-mediated cleavage at 250 to 700 uM preincubated for 30 mins followed by DNase1 addition measured after 5 mins by 1% agarose gel based UV-transilluminator analysis; assay type: nucleic-acid assay
Method in brief: (§3)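 Linearized pUC18 plasmid DNA (100 ng) incubated with compound (250, 500, 700 μM) or controls (doxorubicin 100 μM; DAPI, methyl green, ampicillin 500 μM) for 30 min at 37 °C in ligation-like buffer. DNase I 0.0025 U added for 5 min at 37 °C, stopped with urea/EDTA buffer, resolved on 1% agarose and imaged under UV.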

HeLa [9] = test: Antiproliferative activity against human HeLa cells after 48 hrs by MTT assay; assay type: functional, cell-based; method in brief: as §1
DLD-1 [10] = test: Induction of apoptosis in human DLD1 cells assessed as late apoptotic cells at 5 uM after 48 hrs by Annexin V-FITC/propidium iodide staining-based flow cytometric method relative to control; assay type: functional; method in brief: as §2
[11] = target: T1, DNA ligase (Enterobacteria phage T4) (UniProt P00970); test: Inhibition of T4 DNA ligase at 10 uM using double strand nicked DNA as substrate at 3.125 to 50 uM after 30 mins in presence of ATP by acrylamide-based fluorescence-assay; conditions: Tequatrovirus T4
T1 sequence (whole entry): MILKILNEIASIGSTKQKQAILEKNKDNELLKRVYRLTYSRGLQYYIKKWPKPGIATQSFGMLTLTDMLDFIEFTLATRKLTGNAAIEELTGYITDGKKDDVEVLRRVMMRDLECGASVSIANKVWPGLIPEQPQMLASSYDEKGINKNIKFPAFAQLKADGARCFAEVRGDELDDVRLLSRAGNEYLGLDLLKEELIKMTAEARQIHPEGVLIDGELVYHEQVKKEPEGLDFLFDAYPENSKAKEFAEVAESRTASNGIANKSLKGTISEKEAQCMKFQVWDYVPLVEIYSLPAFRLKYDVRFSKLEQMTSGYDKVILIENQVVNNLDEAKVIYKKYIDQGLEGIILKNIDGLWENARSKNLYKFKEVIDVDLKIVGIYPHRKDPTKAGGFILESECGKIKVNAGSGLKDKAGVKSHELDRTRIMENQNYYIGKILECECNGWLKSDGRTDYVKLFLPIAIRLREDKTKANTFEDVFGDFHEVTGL

[12] = target: DNA ligase 1 (Homo sapiens) (UniProt P18858); test: Competitive inhibition of human Lig1 using non-ligatable double stranded nicked DNA as substrate after 2 hrs in presence of ATP by EMSA
Method in brief: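 Purified hLigI (10 pmol) with compound (31.25–500 μM) and 2 pmol 5'-FAM-labelled non-ligatable nicked duplex (dideoxy 3' end). Buffer: 50 mM Tris-Cl pH 7.5, 10 mM MgCl2, 0.25 mg/ml BSA, 100 mM NaCl, plus ATP. Incubated 2 h on ice, then 6.5% native PAGE. Three independent experiments.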

HepG2 [13] = test: Antiproliferative activity against human HepG2 cells after 48 hrs by MTT assay; assay type: functional, cell-based; conditions: HepG2, 48 h; method in brief: as §1
DLD-1 [14] = test: Induction of apoptosis in human DLD1 cells assessed as early apoptotic cells at 10 uM after 48 hrs by Annexin V-FITC/propidium iodide staining-based flow cytometric method relative to control; assay type: functional; method in brief: as §2
[15] = target: T2, DNA ligase 3 (Homo sapiens) (UniProt P49916); test: Inhibition of human Lig3beta at 10 uM using double strand nicked DNA as substrate at 3.125 to 50 uM after 30 mins in presence of ATP by acrylamide-based fluorescence-assay
T2 sequence (whole entry): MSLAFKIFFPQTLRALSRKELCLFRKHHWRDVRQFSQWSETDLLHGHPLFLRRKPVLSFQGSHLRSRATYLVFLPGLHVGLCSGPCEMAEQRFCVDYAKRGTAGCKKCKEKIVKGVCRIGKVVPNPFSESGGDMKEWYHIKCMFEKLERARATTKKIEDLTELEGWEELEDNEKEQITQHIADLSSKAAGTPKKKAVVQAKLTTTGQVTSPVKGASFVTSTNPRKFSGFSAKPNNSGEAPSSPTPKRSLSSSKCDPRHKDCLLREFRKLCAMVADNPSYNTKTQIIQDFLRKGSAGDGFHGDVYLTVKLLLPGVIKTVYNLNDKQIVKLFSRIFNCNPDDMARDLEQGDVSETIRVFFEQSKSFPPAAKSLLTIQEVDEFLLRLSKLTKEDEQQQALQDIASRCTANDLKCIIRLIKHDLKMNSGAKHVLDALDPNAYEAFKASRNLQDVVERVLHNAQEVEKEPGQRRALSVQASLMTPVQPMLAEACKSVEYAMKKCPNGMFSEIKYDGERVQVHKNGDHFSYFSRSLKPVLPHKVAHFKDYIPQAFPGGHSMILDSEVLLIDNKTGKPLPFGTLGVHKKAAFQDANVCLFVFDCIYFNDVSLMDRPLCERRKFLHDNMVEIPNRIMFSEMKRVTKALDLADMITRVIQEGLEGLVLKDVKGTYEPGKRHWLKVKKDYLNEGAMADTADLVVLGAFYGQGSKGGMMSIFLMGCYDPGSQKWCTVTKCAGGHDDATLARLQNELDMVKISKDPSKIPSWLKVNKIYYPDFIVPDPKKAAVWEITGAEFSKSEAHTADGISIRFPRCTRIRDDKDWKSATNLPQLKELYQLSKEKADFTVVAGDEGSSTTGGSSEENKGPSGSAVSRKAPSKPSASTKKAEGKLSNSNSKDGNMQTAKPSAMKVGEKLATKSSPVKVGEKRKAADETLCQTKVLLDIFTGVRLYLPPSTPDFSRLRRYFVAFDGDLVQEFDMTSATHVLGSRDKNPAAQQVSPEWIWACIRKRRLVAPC

DLD-1 [16] = test: Anti-migratory activity in human DLD1 cells at 2.5 to 5 uM after 12 to 48 hrs by wound healing assay; assay type: functional, cell-based
Method in brief: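 DLD-1 monolayer at 70-80% confluence scratched with a pipette tip, then exposed to 2.5 and 5 μM for 12, 24 and 48 h (methods state 12, 24, 36 h). Wound imaged by phase-contrast microscopy; % open area quantified at each time point. Mean of three independent experiments.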

DLD-1 [17] = test: Induction of apoptosis in human DLD1 cells after 48 hrs by Annexin V-FITC/propidium iodide staining-based flow cytometric method; assay type: functional, cell-based; method in brief: as §2
DLD-1 [18] = test: Inhibition of colony formation of human DLD1 cells by crystal violet staining based assay; assay type: functional, cell-based
Method in brief: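 400 DLD-1 cells per well grown overnight in RPMI/10% FBS, then exposed to 1.25, 2.5 and 5 μM for 24 or 48 h. Medium replaced and colonies grown a further 10 days, medium changed every third day. Fixed and stained with 0.5% crystal violet/6% glutaraldehyde for 30 min at room temperature, then imaged.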

[19] = target: LIG4/XRCC4 (Homo sapiens) (UniProt P49917+Q13426); test: Inhibition of human DNA Lig4/[…] at 10 uM using double strand nicked DNA as substrate after 30 mins in presence of ATP by acrylamide-based fluorescence-assay; assay type: protein-complex assay
DLD-1 [20] = test: Induction of apoptosis in human DLD1 cells assessed as late apoptotic cells at 10 uM after 48 hrs by Annexin V-FITC/propidium iodide staining-based flow cytometric method relative to control; assay type: functional; method in brief: as §2
MDA-MB-231 [21] = test: Antiproliferative activity against human MDA-MB-231 cells after 48 hrs by MTT assay; assay type: functional, cell-based; conditions: MDA-MB-231, 48 h; method in brief: as §1
DLD-1 [22] = test: Induction of apoptosis in 3D-spheroids of human DLD1 cells assessed as increase in cell death after 72 hrs by FDA/propidium iodide dye based phase contrast microscopy; assay type: functional
Method in brief: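 DLD-1 spheroids formed by hanging drop (5×10^3 cells/10 μL RPMI, 3 days, 37 °C, 5% CO2), moved to 0.7% agarose-coated wells and grown 7 days. Treated 72 h at 25, 12.5 and 6.25. Stained with FDA 2 μg/ml and PI 20 μg/ml for 20 min in the dark; imaged by fluorescence microscopy.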

DLD-1 [23] = test: Antiproliferative activity against human DLD1 cells after 48 hrs by MTT assay; assay type: functional, cell-based; conditions: DLD-1, 48 h; method in brief: as §1
DNA [24] = test: Binding affinity to Escherichia coli pUC18 DNA assessed as protection against DNase1-mediated cleavage at 500 uM preincubated for 30 mins followed by DNase1 addition measured after 5 mins by 1% agarose gel based UV-transilluminator analysis; assay type: nucleic-acid assay; method in brief: as §3

Row | SMILES | inhibition [1] [%] | Activity (HepG2 [2]) | Activity (MDA-MB-231 [3]) | Activity (DLD-1 [4]) | Activity (4T1 (Mus musculus)) | Activity (HeLa [5]) | also measured
1 | COc1ccc2[nH]c(C)c(C3C(C#N)=C(N)Oc4c3cc(/C=C/C(=O)c3ccc(C)cc3)cc4C(C)(C)C)c2c1 (stereo unspecified) | > 45 | – | – | – | – | – | –
2 | Cc1cc(/C=C/C(=O)c2cccs2)cc2c1OC(N)=C(C#N)C2c1c(C)[nH]c2ccccc12 (stereo unspecified) | > 45 | Active | Active | Active | Active | Active | –
3 | Cc1[nH]c2ccccc2c1C1C(C#N)=C(N)Oc2c1cc(/C=C/C(=O)c1cccs1)cc2C(C)(C)C (stereo unspecified) | 69.4 | Active | Active | Active | Active | Active | Activity (DLD-1 [6]): 17.38%; IC50 (HEK293): 12.4 µM; IC50 [7]: 5.76 µM; Activity (DNA [8]): inactive; IC50 (HeLa [9]): 6.4 µM; Activity (DLD-1 [10]): 14.85%; inhibition [11]: inactive; inhibition [12]: Dose-dependent effect; IC50 (HepG2 [13]): 6.46 µM; Activity (DLD-1 [14]): 26.53%; inhibition [15]: inactive; Activity (DLD-1 [16]): Active; Activity (DLD-1 [17]): Dose-dependent effect; inhibition (DLD-1 [18]): Dose-dependent effect; inhibition [19]: Dose-dependent effect; Activity (DLD-1 [20]): 50.96%; IC50 (MDA-MB-231 [21]): 6.09 µM; Activity (DLD-1 [22]): Active; IC50 (DLD-1 [23]): 4.66 µM
4 | Cc1[nH]c2ccccc2c1C1C(C#N)=C(N)Oc2c1cc(/C=C/C(=O)c1ccc(Cl)cc1)cc2C(C)(C)C (stereo unspecified) | > 50 | – | – | – | – | – | –
5 | CC1(C)S[C@@H]2[C@H](NC(=O)[C@H](N)c3ccccc3)C(=O)N2[C@H]1C(=O)O | – | – | – | – | – | – | Activity (DNA [24]): inactive
6 | COc1ccc2[nH]c(C)c(C3C(C#N)=C(N)Oc4c3cc(/C=C/C(=O)c3cccs3)cc4C(C)(C)C)c2c1 (stereo unspecified) | < 20 | Active | Active | Active | Active | Active | –
7 | Cc1[nH]c2ccccc2c1C1C(C#N)=C(N)Oc2c(C(C)C)cc(/C=C/C(=O)c3cccs3)cc21 (stereo unspecified) | < 20 | Active | Active | Active | Active | Active | –
